This is an account of results in ChEMBL document CHEMBL4368887, “Synthesis and X-ray study of dispiro 8-nitroquinolone analogues and their cytotoxic properties against human cervical cancer HeLa cells” (Medchemcomm, 2019).

In data set [1] the test system is HeLa. Nature of the data set: Induction of apoptosis in human HeLa cells assessed as apoptotic body formation at IC50 by DAPI staining-based fluorescence microscopic analysis. It is filed as functional, cell-based. In a few lines: (§1)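 Cells at 1×10^5 per coverslip exposed at IC50 concentration. Fixed in methanol:acetic acid 3:1 v/v, stained with DAPI 5 µg/mL for 20 min. Nuclear morphology viewed by fluorescence microscopy with a […].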

Data set [2] deals with HeLa. Nature of the data set: Induction of apoptosis in human HeLa cells assessed as cytoplasmic shrinkage at IC50 by DAPI staining-based fluorescence microscopic analysis. Format: functional, cell-based. In a few lines:
as §1

In data set [3] the test system is HeLa. Nature of the data set: Induction of morphological changes in human HeLa cells assessed as rounded cells at IC50 after 24 hrs by phase contrast microscopic analysis. It is filed as functional, cell-based. In a few lines: (§2)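 HeLa cells in DMEM with 10% FBS at 37°C, 5% CO2. […] Morphology compared with untreated cells under phase contrast microscope.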
Data set [4] relates to HeLa. Nature of the data set: Induction of apoptosis in human HeLa cells assessed as chromatin condensation at IC50 by DAPI staining-based fluorescence microscopic analysis. It is filed as functional, cell-based. In a few lines:
as §1

Data set [5] has as its system HeLa. Nature of the data set: Induction of apoptosis in human HeLa cells assessed as nuclear shrinkage at IC50 by DAPI staining-based fluorescence microscopic analysis. It is filed as functional, cell-based. In a few lines:
as §1

Data set [6] deals with HeLa. Nature of the data set: Induction of ROS generation in human HeLa cells at IC50 after 3 hrs by DCFH-DA dye-based flow cytometric analysis. Format: functional, cell-based. In a few lines:
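Harvested, washed twice in PBS, then 5 µM DCFH-DA (final) in DMEM for 10 min at 37°C. Flow cytometry at ex 485 / em 530 nm on 20000 cells per sample. Output is % of cells with DCF green fluorescence.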
(In general: A flow cytometer gives signals particle by particle.)

In data set [7] the test system is HeLa. Nature of the data set: Induction of morphological changes in human HeLa cells assessed as disintegrated membrane at IC50 after 24 hrs by phase contrast microscopic analysis. It is filed as functional, cell-based. In a few lines: as §2
Data set [8] deals with HeLa. Nature of the data set: Cytotoxicity against human HeLa cells after 72 hrs by MTT assay. It is filed as functional, cell-based. In a few lines: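 HeLa cells in DMEM with 4 mM L-glutamine, penicillin, streptomycin and 10% FBS. Seeded at 4000 cells/well, settled 24 h, then given serially diluted compound for 72 h at 37°C in 5% CO2. MTT in IMDM for 4 h, acidified ethanol lysis 15 min, A570 with 690 nm background. IC50 is 50% absorbance of untreated wells; three experiments in triplicate.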

The nature of data set [9]: Induction of hemolysis in human erythrocytes at IC50 by standard optical density assay relative to control. It is filed as cell-based, Erythrocyte. Particulars: read-out: Activity. In a few lines: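 Donor blood diluted in saline; RBCs spun down at 3000 rpm for 10 min and washed three times. Mixed with compound at a range of concentrations and incubated at 37°C in 5% CO2. Spun at 3000 rpm for 5 min, supernatant OD read at 570 nm. Hemolysis % calculated against saline (0%) and distilled water (100%) controls.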

Data set [10] concerns HeLa. Nature of the data set: Induction of morphological changes in human HeLa cells assessed as swollen cells at IC50 after 24 hrs by phase contrast microscopic analysis. It is filed as functional, cell-based. In a few lines: as §2
The subject of data set [11] is HeLa. Nature of the data set: Induction of morphological changes in human HeLa cells assessed as detached cells at IC50 after 24 hrs by phase contrast microscopic analysis. It is filed as functional, cell-based. In a few lines:
as §2

Data set [12] relates to HeLa. Nature of the data set: Induction of morphological changes in human HeLa cells assessed as cell shrinkage at IC50 after 24 hrs by phase contrast microscopic analysis. It is filed as functional, cell-based. In a few lines: as §2
The subject of data set [13] is HeLa. Nature of the data set: Induction of apoptosis in human HeLa cells assessed as necrotic cells level at IC50 after 48 hrs by Annexin V-FITC/propidium iodide staining based flow cytometric analysis (reference value: %). It is filed as functional.
In data set [14] the test system is HeLa. Nature of the data set: Induction of apoptosis in human HeLa cells assessed as late apoptotic cells level at IC50 after 48 hrs by Annexin V-FITC/propidium iodide staining based flow cytometric analysis (reference value: %). It is filed as functional.
In data set [15] the test system is HeLa. Nature of the data set: Induction of apoptosis in human HeLa cells at IC50 after 48 hrs by Annexin V-FITC/propidium iodide staining based flow cytometric analysis (reference value: 100%). Format: functional.
For data set [16], the system named is HeLa. Nature of the data set: Induction of apoptosis in human HeLa cells assessed as viable cells level at IC50 after 48 hrs by Annexin V-FITC/propidium iodide staining based flow cytometric analysis (reference value: 77.09%). It is filed as functional.
The test system of data set [17] is HeLa. Nature of the data set: Induction of apoptosis in human HeLa cells assessed as early apoptotic cells level at IC50 after 48 hrs by Annexin V-FITC/propidium iodide staining based flow cytometric analysis (reference value: 0%). It is filed as functional.
Data set [18] relates to HeLa. Nature of the data set: Induction of apoptosis in human HeLa cells assessed as increase in caspase3 levels at IC50 after 24 hrs by Western blot analysis. Format: functional, cell-based. In a few lines:
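Extracts of treated cells quantified by Bradford assay. 50 μg protein run on 12% SDS-PAGE and transferred to nitrocellulose. Blocked in 5% skim milk in PBS for 1 h at room temperature, primary antibody overnight, goat anti-mouse 1:2000. Three independent experiments in triplicate.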
On the technique in general: A western blot detects proteins with antibodies after separation by electrophoresis.

Active and inactive are the calls of the source. The rule behind the calls is not given here. Some results are limits rather than exact numbers.

As a reminder, the IC50 is the concentration at which inhibition is half-maximal. A lower IC50 goes with higher potency. In the case of `O=C1c2cccc([N+](=O)[O-])c2NC[C@@]12[C@H](c1ccc(Cl)cc1)[C@@H](c1ccccc1)N[C@]21C(=O)Nc2ccc(Br)cc21`, the outcome in data set [1], in data set [2], in data set [3], in data set [4], in data set [5] and in data set [6] was Active. Besides, the result in data set [7], in data set [10], in data set [11] and in data set [12] was Active. The Activity result in data set [8] was “Dose-dependent effect”. In addition, the midpoint of inhibition in data set [8], the IC50, lay at 23 µM. In data set [9], the hemolysis was less than 7%.
Consider `COc1ccc([C@@H]2[C@@H](c3ccccc3)N[C@]3(C(=O)Nc4ccc(Br)cc43)[C@]23CNc2c(cccc2[N+](=O)[O-])C3=O)cc1`, for which the result in data set [1], in data set [2], in data set [3], in data set [4], in data set [5] and in data set [6] was Active. Besides, the result in data set [7], in data set [10], in data set [11] and in [12] was Active. The Activity result in data set [8] was “Dose-dependent effect”. The compound further returned an IC50 in data set [8] of 19 µM. Also, the hemolysis in [9] is less than 7%.
`O=C1c2cccc([N+](=O)[O-])c2NC[C@@]12[C@H](c1ccc(Br)cc1)[C@@H](c1ccccc1)N[C@]21C(=O)Nc2ccc(Cl)cc21`: the result in data set [1], in data set [2], in data set [3], in [4], in data set [5] and in data set [6] was Active. In addition, the outcome in data set [7], in [10], in data set [11] and in data set [12] was Active. Further, the Activity result in data set [8] is “Dose-dependent effect”. This compound also displayed an IC50 in data set [8] of 21 µM. For the same compound, the hemolysis in data set [9] was less than 7%.
As to `O=C1c2cccc([N+](=O)[O-])c2NC[C@@]12[C@H](c1ccc(F)cc1)[C@@H](c1ccccc1)N[C@]21C(=O)Nc2ccc(F)cc21`, in data set [8], the Activity result is “Dose-dependent effect” and the IC50 was 20 µM.
On the same counts, the results for `COc1ccc([C@@H]2[C@@H](c3ccccc3)N[C@]3(C(=O)Nc4ccc(F)cc43)[C@]23CNc2c(cccc2[N+](=O)[O-])C3=O)cc1` are “Dose-dependent effect” and 24 µM.
Take `O=C1c2cccc([N+](=O)[O-])c2NC[C@@]12[C@H](c1ccc(Br)cc1)[C@@H](c1ccccc1)N[C@]21C(=O)Nc2ccc(F)cc21`: in [8], the Activity result was “Dose-dependent effect” and it took 26 µM to reach half-maximal inhibition (IC50).
For the compound `O=C1c2cccc([N+](=O)[O-])c2NC[C@@]12[C@H](c1ccc(Cl)cc1)[C@@H](c1ccccc1)N[C@]21C(=O)Nc2ccc(Cl)cc21`, the result in [1], in data set [2], in [3], in data set [4], in data set [5] and in [6] was Active. In addition, the outcome in data set [7], in data set [10], in [11] and in [12] was Active. Besides, the Activity result in data set [8] was “Dose-dependent effect”. In data set [8], this compound yielded an IC50 of 18 µM. In data set [9], the hemolysis was less than 7%.
As to `COc1ccc([C@@H]2[C@@H](c3ccccc3)N[C@]3(C(=O)Nc4ccc(Cl)cc43)[C@]23CNc2c(cccc2[N+](=O)[O-])C3=O)cc1`, the result in [1], in data set [2], in data set [3], in data set [4], in data set [5] and in data set [6] was Active. The outcome in data set [18], in [7], in [10], in data set [11] and in data set [12] was Active. Moreover, the Activity in [13] was 0%; in data set [14], 1.42%; in data set [15], 95.68%; in data set [16] it was 2.44%; in [17], 85.33%; in [8], “Dose-dependent effect”. Half-maximal inhibition in [8] (IC50) was put at 16 µM. The hemolysis in data set [9] is less than 7%.
For the compound `O=C1c2cccc([N+](=O)[O-])c2NC[C@@]12[C@H](c1ccc(F)cc1)[C@@H](c1ccccc1)N[C@]21C(=O)Nc2ccc(Cl)cc21`, in data set [8], the Activity result is “Dose-dependent effect” and half-maximal inhibition (IC50) was put at 27 µM.
As to `O=C1c2cccc([N+](=O)[O-])c2NC[C@@]12[C@H](c1ccc(Br)cc1)[C@@H](c1ccccc1)N[C@]21C(=O)Nc2ccc(Br)cc21`, in data set [8], the Activity result is “Dose-dependent effect” and half-maximal inhibition (IC50) required 25 µM.
On the same counts, the results for `O=C1c2cccc([N+](=O)[O-])c2NC[C@@]12[C@H](c1ccc(F)cc1)[C@@H](c1ccccc1)N[C@]21C(=O)Nc2ccc(Br)cc21` are “Dose-dependent effect” and 26 µM.
For `COc1cccc2c1C(=O)c1c(O)c3c(c(O)c1C2=O)C[C@@](O)(C(=O)CO)C[C@@H]3O[C@H]1C[C@H](N)[C@H](O)[C@H](C)O1` [DOXORUBICIN] the same measures were “Dose-dependent effect” and 14 µM.
On to `O=C1c2cccc([N+](=O)[O-])c2NC[C@@]12[C@H](c1ccc(Cl)cc1)[C@@H](c1ccccc1)N[C@]21C(=O)Nc2ccc(F)cc21`, for which, in [8], the Activity result was “Dose-dependent effect” and 25 µM corresponded to half-maximal inhibition (IC50).
